pEC50, pIC50: −log10 of the molar value.
Experiments:
[1] = molecular target: RNA-directed RNA polymerase (Hepacivirus hominis, UniProt O39930); experiment: Inhibition of HCV 1b BK six His-tagged C-terminal truncated 544 amino acid NS5B RNA dependent RNA polymerase; set-up: species or system Hepatitis C virus subtype 1b
Outline: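 HCV genotype 1b (BK) NS5B lacking 47 C-terminal residues, His6-tagged, E. coli-expressed; 7 nM enzyme with 5 µg HCV 3′X RNA template-primer, 50 µM each ATP/GTP/CTP, 2 µM UTP plus [3H]-UTP; pH 7.5 Tris, 5 mM MgCl2. Compounds in DMSO (5% final). 60 min at 25 °C; TCA-precipitable radioactivity read. Triplicate, mean of three experiments.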

Hepatitis C virus = experiment: Inhibition of HCV subgenomic RNA replication in Huh5-2 cells after 48 hrs by replicon assay; type: functional, organism-based, Hepacivirus hominis; conditions: Huh-5-2, 48 h
Outline: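 Huh-5-2 cells (Huh-7-derived, genotype 1b subgenomic replicon with luciferase reporter) seeded at 5 × 10^3 per well in DMEM with 10% FBS, 37 °C, 5% CO2; compounds added next day, 48 h exposure; luciferase activity read. EC50 is the concentration reducing replication by 50%. Triplicate, mean of three experiments.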

Huh-5-2 = experiment: Viability of Huh5-2 cells by MTT assay; type: functional; conditions: Homo sapiens
[2] = Therapeutic index, CC50 for viability of Huh5-2 cells/EC50 for inhibition of HCV subgenomic RNA replication; type: cell-based, Huh-5-2; conditions: human, read-out: Ratio CC50/EC50
[3] = Plasma concentration in rat at 30 mg/kg, po after 1 hr; type: ADME, organism-based; set-up: dose 30 mg/kg, route oral
Outline: (§1)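 Rats dosed orally at 30 mg/kg; plasma sampled at 1 and 2 h; n = 2 or 3.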

[4] = Plasma concentration in rat at 30 mg/kg, po after 2 hrs; type: ADME, organism-based; set-up: dose 30 mg/kg, route oral; outline: as §1

RNA-directed RNA polymerase, sequence (O39930 whole entry, the tested form may be a part): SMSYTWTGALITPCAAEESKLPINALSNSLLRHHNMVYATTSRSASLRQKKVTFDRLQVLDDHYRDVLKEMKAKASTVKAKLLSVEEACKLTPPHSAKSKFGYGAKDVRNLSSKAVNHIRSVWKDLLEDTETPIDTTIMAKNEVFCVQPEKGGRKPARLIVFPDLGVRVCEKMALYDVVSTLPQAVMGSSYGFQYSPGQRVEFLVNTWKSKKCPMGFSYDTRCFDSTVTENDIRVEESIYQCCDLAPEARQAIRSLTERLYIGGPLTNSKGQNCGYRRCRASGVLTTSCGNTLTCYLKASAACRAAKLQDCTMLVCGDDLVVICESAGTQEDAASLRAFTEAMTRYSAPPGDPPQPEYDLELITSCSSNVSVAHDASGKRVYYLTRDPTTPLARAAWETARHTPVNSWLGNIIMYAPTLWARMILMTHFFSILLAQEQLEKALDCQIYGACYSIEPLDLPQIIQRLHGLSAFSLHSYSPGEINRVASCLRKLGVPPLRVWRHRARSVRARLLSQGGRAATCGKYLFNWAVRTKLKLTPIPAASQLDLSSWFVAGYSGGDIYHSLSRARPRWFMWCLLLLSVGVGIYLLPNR

Row | SMILES | pIC50 [1] | pEC50 (Hepatitis C virus) | CC50 (Huh-5-2) | selectivity ratio [2] | concentration at 1 h [3] | concentration at 2 h [4]
1 | O=C(O)c1ccc2c(c1)nc(-c1ccc(OCc3cc(Cl)ccc3-c3ccc(Cl)cc3)cc1)n2C1CCCCC1 | 7.30 | 5.52 | 26 µM | 13 |  | 
2 | CC(=O)N(c1ccc(-c2ccc(Cl)cc2)c(COc2ccc(-c3nc4cc(C(=O)O)ccc4n3C3CCCCC3)c(F)c2)c1)C(C)C | 7.68 | 6.80 | 20 µM | 125 | 1.1 µM | 0.7 µM
3 | O=C(O)c1ccc2c(c1)nc(-c1ccc(OCc3ccccc3-c3ccccc3)c(F)c1)n2C1CCCCC1 | 6.42 |  |  |  |  | 
4 | O=C(O)c1ccc(-c2ccc(Cl)cc2)c(COc2ccc(-c3nc4cc(C(=O)O)ccc4n3C3CCCCC3)cc2)c1 | 7.62 | < 5.00 | > 50 µM |  |  | 
5 | CN(C)c1ccc(-c2ccc(Cl)cc2)c(COc2ccc(-c3nc4cc(C(=O)O)ccc4n3C3CCCCC3)cc2)c1 | 7.20 | 5.59 | 30 µM | 12 |  | 
6 | N#Cc1ccc(-c2ccc(Cl)cc2)c(COc2ccc(-c3nc4cc(C(=O)O)ccc4n3C3CCCCC3)cc2)c1 | 7.39 | 6.09 | 23 µM | 28 |  | 
7 | CCCNC(=O)c1ccc(-c2ccc(Cl)cc2)c(COc2ccc(-c3nc4cc(C(=O)O)ccc4n3C3CCCCC3)c(F)c2)c1 | 7.68 | 6.42 | 24 µM | 63 | 1.3 µM | 0.6 µM
8 | CN(C)C(=O)c1ccc(-c2ccc(Cl)cc2)c(COc2ccc(-c3nc4cc(C(=O)O)ccc4n3C3CCCCC3)cc2)c1 | 7.82 | 6.43 | 28 µM | 76 |  | 
9 | Cc1ncc(COc2ccc(-c3nc4cc(C(=O)O)ccc4n3C3CCCCC3)cc2)c(-c2ccc(Cl)cc2)n1 | 7.06 | 5.82 | 24 µM | 16 |  | 
10 | O=C(O)c1ccc2c(c1)nc(-c1ccc(OCc3cc(C(=O)N4CCC(O)CC4)ccc3-c3ccc(Cl)cc3)cc1F)n2C1CCCCC1 | 7.85 | 6.42 | 26 µM | 68 | 0.1 µM | 
11 | O=C(O)c1ccc2c(c1)nc(-c1ccc(OCc3cc(C(=O)NCCO)ccc3-c3ccc(Cl)cc3)cc1F)n2C1CCCCC1 | 7.68 | 6.03 | 26 µM | 28 |  | 
12 | CC(=O)c1ccc(-c2ccc(Cl)cc2)c(COc2ccc(-c3nc4cc(C(=O)O)ccc4n3C3CCCCC3)cc2)c1 | 7.74 | 6.47 | 24 µM | 71 |  | 
13 | CC(=O)N(C)c1ccc(-c2ccc(Cl)cc2)c(COc2ccc(-c3nc4cc(C(=O)O)ccc4n3C3CCCCC3)c(F)c2)c1 | 7.80 | 6.82 | 26 µM | 173 | 0.9 µM | 1.1 µM
14 | CCN(C(C)=O)c1ccc(-c2ccc(Cl)cc2)c(COc2ccc(-c3nc4cc(C(=O)O)ccc4n3C3CCCCC3)c(F)c2)c1 | 7.72 | 6.85 | 25 µM | 179 | 1.5 µM | 0.8 µM
15 | CNC(=O)c1ccc(-c2ccc(Cl)cc2)c(COc2ccc(-c3nc4cc(C(=O)O)ccc4n3C3CCCCC3)c(F)c2)c1 | 7.92 | 6.44 | 25 µM | 69 | 0.7 µM | 0.5 µM
16 | O=C(O)c1ccc2c(c1)nc(-c1ccc(OCc3cc(Cl)ccc3-c3cccnc3)cc1)n2C1CCCCC1 | 6.54 | 5.59 |  |  |  | 
17 | N#Cc1ccc(-c2ccc(Cl)cc2COc2ccc(-c3nc4cc(C(=O)O)ccc4n3C3CCCCC3)cc2)cc1 | 7.26 | 5.89 | 26 µM |  |  | 
18 | O=C(O)c1ccc2c(c1)nc(-c1ccc(OCc3cc(C(=O)NCc4ccccc4)ccc3-c3ccc(Cl)cc3)cc1)n2C1CCCCC1 | 7.54 | 5.96 | 22 µM | 20 |  | 
19 | O=C(O)c1ccc2c(c1)nc(-c1ccc(OCc3cccnc3-c3ccc(Cl)cc3)cc1)n2C1CCCCC1 | 7.28 | 5.92 | > 50 µM | > 41 |  | 
20 | O=C(O)c1ccc2c(c1)nc(-c1ccc(OCc3cc(C(=O)N4CCOCC4)ccc3-c3ccc(Cl)cc3)cc1F)n2C1CCCCC1 | 7.85 | 6.55 | 25 µM | 89 | 1.1 µM | 0.5 µM
21 | O=C(O)c1ccc2c(c1)nc(-c1ccc(OCc3cc(C(=O)N4CCCCC4)ccc3-c3ccc(Cl)cc3)cc1F)n2C1CCCCC1 | 7.74 | 6.57 | 24 µM | 89 | 2.2 µM | 0.7 µM
22 | O=C(O)c1ccc2c(c1)nc(-c1ccc(OCc3ccccc3-c3ccccc3)cc1Cl)n2C1CCCCC1 | 6.46 |  |  |  |  | 

Row | SMILES | pIC50 [1] | pEC50 (Hepatitis C virus) | CC50 (Huh-5-2) | selectivity ratio [2] | concentration at 1 h [3] | concentration at 2 h [4]
23 | O=C(O)c1ccc2c(c1)nc(-c1ccc(OCc3cc(Cl)ccc3-c3ccccc3)cc1)n2C1CCCCC1 | 6.70 | 5.43 | 25 µM |  |  | 
24 | NC(=O)c1ccc(-c2ccc(Cl)cc2COc2ccc(-c3nc4cc(C(=O)O)ccc4n3C3CCCCC3)cc2)cc1 | 7.16 | 5.60 | > 50 µM |  |  | 
25 | Cc1nc(COc2ccc(-c3nc4cc(C(=O)O)ccc4n3C3CCCCC3)cc2)c(-c2ccc(Cl)cc2)s1 | 6.77 | 5.20 | 31 µM | 4.9 |  | 
26 | COc1cc(OCc2ccccc2-c2ccccc2)ccc1-c1nc2cc(C(=O)O)ccc2n1C1CCCCC1 | 5.96 |  |  |  |  | 
27 | CC(C)NC(=O)c1ccc(-c2ccc(Cl)cc2)c(COc2ccc(-c3nc4cc(C(=O)O)ccc4n3C3CCCCC3)c(F)c2)c1 | 7.89 | 6.70 | 22 µM | 110 | 1.1 µM | 0.3 µM
28 | Cc1ccc(-c2ccc(Cl)cc2COc2ccc(-c3nc4cc(C(=O)O)ccc4n3C3CCCCC3)cc2)cc1 | 7.01 | 5.47 | 25 µM |  |  | 
29 | CN(C)C(=O)Nc1ccc(-c2ccc(Cl)cc2)c(COc2ccc(-c3nc4cc(C(=O)O)ccc4n3C3CCCCC3)c(F)c2)c1 | 7.66 | 6.21 | 25 µM | 40 |  | 
30 | CC(=O)Nc1ccc(-c2ccc(Cl)cc2)c(COc2ccc(-c3nc4cc(C(=O)O)ccc4n3C3CCCCC3)cc2)c1 | 7.66 | 5.89 | 23 µM | 18 |  | 
31 | Cc1nc(-c2ccc(Cl)cc2)c(COc2ccc(-c3nc4cc(C(=O)O)ccc4n3C3CCCCC3)cc2)s1 | 7.05 | 5.54 | 39 µM | 13 |  | 
32 | CN(C)S(=O)(=O)c1ccc(-c2ccc(Cl)cc2)c(COc2ccc(-c3nc4cc(C(=O)O)ccc4n3C3CCCCC3)cc2)c1 | 7.64 | 6.18 | 26 µM | 39 |  | 
33 | CNC(=O)c1ccc(-c2ccc(Cl)cc2)c(COc2ccc(-c3nc4cc(C(=O)O)ccc4n3C3CCCCC3)cc2)c1 | 7.74 | 6.28 | 25 µM | 47 |  | 
34 | O=C(O)c1ccc2c(c1)nc(-c1ccc(OCc3cc(Cl)ccc3-c3cccc(Cl)c3)cc1)n2C1CCCCC1 | 6.32 | 5.19 | 32 µM |  |  | 
35 | CC(=O)Nc1ccc(-c2ccc(Cl)cc2)c(COc2ccc(-c3nc4cc(C(=O)O)ccc4n3C3CCCCC3)c(F)c2)c1 | 7.85 | 6.34 | 24 µM | 52 | 1 µM | 0.3 µM
36 | COc1ccc(-c2ccc(Cl)cc2)c(COc2ccc(-c3nc4cc(C(=O)O)ccc4n3C3CCCCC3)cc2)c1 | 7.43 | 5.80 | 24 µM | 15 |  | 
37 | O=C(O)c1ccc2c(c1)nc(-c1ccc(OCc3ccccc3-c3ccc(Cl)cc3)cc1)n2C1CCCCC1 | 7.11 | 5.49 | 35 µM | 11 |  | 
38 | O=C(O)c1ccc2c(c1)nc(-c1ccc(OCc3ncccc3-c3ccc(Cl)cc3)cc1)n2C1CCCCC1 | 6.82 | 5.41 | 25 µM | 6 |  | 
39 | COc1ccc(-c2ccc(Cl)cc2COc2ccc(-c3nc4cc(C(=O)O)ccc4n3C3CCCCC3)cc2)cc1 | 7.00 | 5.62 | 25 µM |  |  | 
40 | NS(=O)(=O)c1ccc(-c2ccc(Cl)cc2)c(COc2ccc(-c3nc4cc(C(=O)O)ccc4n3C3CCCCC3)cc2)c1 | 7.80 | 5.82 | 27 µM | 18 |  | 
41 | O=C(O)c1ccc2c(c1)nc(-c1ccc(OCc3ccccc3-c3ccccc3)cc1F)n2C1CCCCC1 | 7.00 |  |  |  |  | 
42 | NC(=O)c1ccc(-c2ccc(Cl)cc2)c(COc2ccc(-c3nc4cc(C(=O)O)ccc4n3C3CCCCC3)cc2)c1 | 7.89 | 6.10 | 26 µM | 33 |  | 
43 | CN(C)C(=O)c1ccc(COc2ccc(-c3nc4cc(C(=O)O)ccc4n3C3CCCCC3)cc2)c(-c2ccc(Cl)cc2)c1 | 7.49 | 6.08 | 25 µM | 30 |  | 
44 | O=C(O)c1ccc2c(c1)nc(-c1ccc(OCc3ccccc3-c3ccccc3)cc1C(F)(F)F)n2C1CCCCC1 | 6.03 |  |  |  |  | 

Source: ChEMBL document CHEMBL1138950, “Benzimidazole derivatives bearing substituted biphenyls as hepatitis C virus NS5B RNA-dependent RNA polymerase inhibitors: structure-activity relationship studies and identification of a potent and highly selective inhibitor JTK-109” (J Med Chem, 2006)
